Drawing on ChEMBL document CHEMBL5712073, “DNA methylation in small cell lung cancer defines distinct disease subtypes and correlates with high expression of EZH2” (Oncogene, 2015), this text covers inhibition and Activity for four molecules.

Molecules are shown by their SMILES. The source made the active and inactive calls. The calls are words filed in the database; no cut-off is given here.

In data set [1] the target is Histone-lysine N-methyltransferase EZH2 (Homo sapiens) (UniProt Q15910). In words: Inhibition of EZH2 in human PDX LX92 cells assessed as decrease in H3K27me3 level after 7 days by Westernblot analysis. Format: cell-based. The following applies: time 7.0 day. The method, boiled down: (§1)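 Ex vivo LX92 cultures (dissociated PDX cells in DMEM:F12 plus EGM-2 growth factors, 5,000 cells/well) given EZH2 inhibitor daily at 1 µM final, DMSO vehicle. Day 7 lysates probed by Western blot for EZH1, EZH2, H3K27me2 and H3K27me3.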

For data set [2], the system named is PDX LX92. Briefly: Antiproliferative activity against human PDX LX92 cells assessed as resazurin conversion measured upto 7 days by alamar blue based assay. It is filed as functional, cell-based. The following applies: time <= 7.0 day. In short, it runs like this:
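LX92 PDX dissociated, filtered through 70 µm mesh, washed, red cells lysed; ~1×10^6 viable cells cultured in DMEM:F12 with EGM-2 growth factors. About 72 h after dissociation, seeded 5,000 cells/well; compound added daily at 1 µM final, DMSO vehicle. Viability read by resazurin conversion over time for 7 days; 2-way ANOVA with Dunnett adjustment.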
A general note: Alamar Blue is a resazurin reagent that responds to reducing activity.

Data set [3] in a line: Toxicity in athymic nude mouse xenografted with human PDX LX92 cells assessed as tolerability at 100 mg/kg, qd measured upto 42 days. Format: organism-based. The following applies: in vivo, 1008 h, time < 42 day. In short, it runs like this: (§2)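 Subcutaneous right-flank xenograft of 5×10^6 viable cells in 1:1 HBSS:matrigel; mice randomized at ~150 mm3. Vehicle 0.5% NaCMC with 0.1% Tween-80 in water; dosing Mon-Fri. Tumor volumes and body weights measured twice weekly.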
In general terms: Xenograft models place foreign cells or tissue in a host animal.

The test system of data set [4] is PDX LX92. In words: Antitumor activity against human PDX LX92 cells xenografted in athymic nude mouse assessed as reduction of H3K27me3 level at 100 mg/kg, bid measured upto 42 days by Westernblot analysis. It is filed as functional, organism-based. The following applies: time <= 42.0 day. In short, it runs like this:
(§3)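 Mice implanted subcutaneously in the right hind flank with 5×10^6 viable cells in 1:1 HBSS:matrigel; randomized at ~150 mm3 tumor volume. Drug formulated in 0.5% NaCMC with 0.1% Tween-80 in water, dosed BID (10AM/4PM), Mon-Fri. Tumors harvested 2 h after final dose for Western blot.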

Data set [5] deals with PDX LX92. In words: Antitumor activity against human PDX LX92 cells xenografted in athymic nude mouse assessed as reduction of EZH2 level at 100 mg/kg, bid measured upto 42 days by Westernblot analysis. It is filed as functional, organism-based. The following applies: time <= 42.0 day. In short, it runs like this: as §3
For data set [6], the system named is PDX LX92. In words: Antitumor activity against human PDX LX92 cells xenografted in athymic nude mouse assessed as reduction of EZH1 level at 100 mg/kg, bid measured upto 42 days by Westernblot analysis. Format: functional, organism-based. The following applies: time <= 42.0 day. In short, it runs like this:
as §3

In data set [7] the test system is PDX LX92. Briefly: Antitumor activity against human PDX LX92 cells xenografted in athymic nude mouse assessed as reduction of H3K27me2 level at 100 mg/kg, bid measured upto 42 days by Westernblot analysis. Format: functional, organism-based. The following applies: time <= 42.0 day. The method, boiled down: as §3
Data set [8] is described as follows: Toxicity in athymic nude mouse xenografted with human PDX LX92 cells assessed as tolerability at 100 mg/kg, bid measured upto 42 days. Format: organism-based. The following applies: in vivo, 1008 h, time < 42 day. The method, boiled down:
as §2

The target of data set [9] is Histone-lysine N-methyltransferase EZH2 (Homo sapiens) (UniProt Q15910). In words: Inhibition of EZH2 in human PDX LX92 cells assessed as decrease in H3K27me2 level after 7 days by Westernblot analysis. It is filed as cell-based. The following applies: time 7.0 day. In short, it runs like this: as §1

Sequence of Histone-lysine N-methyltransferase EZH2 (Homo sapiens) (Q15910 whole entry, looked up): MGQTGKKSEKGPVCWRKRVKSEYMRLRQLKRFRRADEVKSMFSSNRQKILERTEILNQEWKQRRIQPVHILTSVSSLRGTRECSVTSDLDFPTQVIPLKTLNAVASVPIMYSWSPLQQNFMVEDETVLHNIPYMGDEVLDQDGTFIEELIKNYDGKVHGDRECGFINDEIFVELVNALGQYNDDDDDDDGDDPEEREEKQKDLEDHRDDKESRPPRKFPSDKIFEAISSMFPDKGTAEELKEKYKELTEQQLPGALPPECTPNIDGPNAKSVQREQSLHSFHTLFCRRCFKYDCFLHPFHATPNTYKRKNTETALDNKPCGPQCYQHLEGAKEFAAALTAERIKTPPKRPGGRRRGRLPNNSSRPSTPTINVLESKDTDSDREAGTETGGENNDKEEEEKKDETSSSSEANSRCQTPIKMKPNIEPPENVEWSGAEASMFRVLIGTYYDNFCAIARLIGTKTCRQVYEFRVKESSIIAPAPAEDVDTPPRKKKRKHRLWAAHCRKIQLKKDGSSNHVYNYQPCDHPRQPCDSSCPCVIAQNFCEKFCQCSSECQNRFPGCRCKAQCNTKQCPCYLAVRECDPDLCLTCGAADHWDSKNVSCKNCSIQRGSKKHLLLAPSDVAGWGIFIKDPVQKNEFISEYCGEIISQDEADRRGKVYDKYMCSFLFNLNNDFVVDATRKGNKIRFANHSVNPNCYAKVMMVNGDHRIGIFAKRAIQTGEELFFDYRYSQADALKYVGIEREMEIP

As to `CCCc1cc(C)[nH]c(=O)c1CNC(=O)c1cc(-c2ccc(N3CCN(C(C)C)CC3)nc2)cc2c1cnn2C(C)C`, the inhibition result in data set [1] was “Active”. Moreover, the outcome in data set [2] was Active.
With `CCCc1cc(C)[nH]c(=O)c1CNC(=O)c1cc(-c2ccnc(N3CCN(C)CC3)c2)cc2c1cnn2C(C)C`, in [1], the inhibition result is “Active”. Besides, the result in data set [2] was Active.
With `CCN(c1cc(-c2ccc(CN3CCOCC3)cc2)cc(C(=O)NCc2c(C)cc(C)[nH]c2=O)c1C)C1CCOCC1` [TAZEMETOSTAT], the Activity entry in [3] and in [8] was “Non-Toxic” in each case. Moreover, the outcome in data set [4], in data set [5], in data set [6] and in data set [7] was Active.
Regarding `Cc1cc(C)c(CNC(=O)c2cc(-c3ccc(CN4CCOCC4)cc3)cc3c2cnn3C2CCCC2)c(=O)[nH]1`, the inhibition result in data set [9] and in data set [1] was “Active” each time. In addition, in [2], the outcome was Active.
